In ChEMBL document CHEMBL4229396, “Synthesis, structure and bioactivity of primary sulfamate-containing natural products” (Bioorg Med Chem Lett, 2018):
Converted amounts (≈) assume the structure as drawn.

How the values were obtained:
Cryptococcus neoformans = experiment: Antifungal activity against Cryptococcus neoformans var. grubii H99 ATCC 208821 at 20 uM by resazurin dye based assay relative to control; type: functional
How it was run: (§1)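 Screened by CO-ADD at a single concentration of 20 µM; growth inhibition above 50% at this concentration was classed as a hit. Strains and sources are given in Supplementary Information.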

Carbonic anhydrase 4 = Carbonic anhydrase 4 (Homo sapiens, UniProt P22748); experiment: Inhibition of recombinant human CA4 expressed in Escherichia coli assessed as reduction in CO2 hydration by stopped flow assay
Sequence of Carbonic anhydrase 4 (P22748 whole entry): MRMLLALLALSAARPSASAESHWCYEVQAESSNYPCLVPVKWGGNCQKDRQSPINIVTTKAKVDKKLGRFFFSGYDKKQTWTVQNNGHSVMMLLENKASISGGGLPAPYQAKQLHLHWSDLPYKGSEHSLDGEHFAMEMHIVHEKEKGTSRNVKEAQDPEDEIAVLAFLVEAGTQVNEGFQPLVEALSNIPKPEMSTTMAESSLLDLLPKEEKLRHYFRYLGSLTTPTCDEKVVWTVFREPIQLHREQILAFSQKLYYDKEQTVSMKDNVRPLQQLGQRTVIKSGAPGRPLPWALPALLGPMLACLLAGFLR
How it was run: (§2)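 Stopped-flow assay following the CA-catalysed hydration of CO2 (the physiological reaction); Ki values from three determinations, errors within ±5% of the reported value.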

Klebsiella pneumoniae = experiment: Antibacterial activity against Klebsiella pneumoniae ATCC 700603 at 20 uM relative to control; type: functional; how it was run: as §1
Candida albicans = experiment: Antifungal activity against Candida albicans ATCC 90028 at 20 uM by resazurin dye based assay relative to control; type: functional; how it was run: as §1
[1] = Cytotoxicity against HEK293 cells; type: cell-based; conditions: human
Carbonic anhydrase 9 = Carbonic anhydrase 9 (Homo sapiens, UniProt Q16790); experiment: Inhibition of recombinant human CA9 expressed in Escherichia coli assessed as reduction in CO2 hydration by stopped flow assay; how it was run: as §2
Carbonic anhydrase 1 = Carbonic anhydrase 1 (Homo sapiens, UniProt P00915); experiment: Inhibition of recombinant human CA1 expressed in Escherichia coli assessed as reduction in CO2 hydration by stopped flow assay; how it was run: as §2
Sequence of Carbonic anhydrase 1 (P00915 whole entry): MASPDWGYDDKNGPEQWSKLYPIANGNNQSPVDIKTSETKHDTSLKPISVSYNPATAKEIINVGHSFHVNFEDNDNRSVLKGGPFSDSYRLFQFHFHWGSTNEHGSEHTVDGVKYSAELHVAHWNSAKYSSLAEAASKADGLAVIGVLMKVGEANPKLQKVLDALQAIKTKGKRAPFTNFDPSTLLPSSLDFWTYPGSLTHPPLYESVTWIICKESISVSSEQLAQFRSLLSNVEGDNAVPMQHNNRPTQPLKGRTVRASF

Pseudomonas aeruginosa = experiment: Antibacterial activity against Pseudomonas aeruginosa ATCC 27853 at 20 uM relative to control; type: functional; how it was run: as §1
Escherichia coli [2] = experiment: Antibacterial activity against Escherichia coli ATCC 25922; type: functional
Escherichia coli [3] = experiment: Antibacterial activity against Escherichia coli ATCC 25922 at 20 uM relative to control; type: functional; how it was run: as §1
Staphylococcus aureus [4] = experiment: Antibacterial activity against Staphylococcus aureus ATCC 43300; type: functional
Carbonic anhydrase 2 = Carbonic anhydrase 2 (Homo sapiens, UniProt P00918); experiment: Inhibition of recombinant human CA2 expressed in Escherichia coli assessed as reduction in CO2 hydration by stopped flow assay; how it was run: as §2
Staphylococcus aureus [5] = experiment: Antibacterial activity against Staphylococcus aureus ATCC 43300 at 20 uM relative to control; type: functional; how it was run: as §1
Acinetobacter baumannii = experiment: Antibacterial activity against Acinetobacter baumannii ATCC 19606 at 20 uM relative to control; type: functional, ATCC 19606 = CIP 70.34 = JCM 6841; how it was run: as §1

SMILES | Activity (Cryptococcus neoformans) | Ki (Carbonic anhydrase 4) [nM] | Activity (Klebsiella pneumoniae) | Activity (Candida albicans) | CC50 [1] [nM] | Ki (Carbonic anhydrase 9) [nM] | Ki (Carbonic anhydrase 1) [nM] | Activity (Pseudomonas aeruginosa) | MIC (Escherichia coli [2]) [µM] | Activity (Escherichia coli [3]) | MIC (Staphylococcus aureus [4]) [µM] | Ki (Carbonic anhydrase 2) [nM] | Activity (Staphylococcus aureus [5]) | Activity (Acinetobacter baumannii)
Nc1nc(Cl)nc2c1ncn2[C@@H]1O[C@H](COS(N)(=O)=O)[C@@H](O)[C@H]1O | <=50% | 234 | <=50% | <=50% | < 150 | 143 | 167 | <=50% | 5 (≈ 1.9 µg/mL) | >50% | > 20 | 65.2 | <=50% | <=50%
Nc1ncnc2c1ncn2[C@@H]1O[C@H](COS(N)(=O)=O)[C@@H](O)[C@H]1O | <=50% | 4450 | <=50% | <=50% | 800 | 3100 | 6350 | <=50% | > 20 | <=50% | 10 (≈ 3.46 µg/mL) | 3410 | >50% | <=50%
